Data from ChEMBL document CHEMBL4400513, “Aurone derivatives as promising antibacterial agents against resistant Gram-positive pathogens” (Eur J Med Chem, 2019).
Converted amounts (≈) assume the structure as drawn. The source made the active and inactive calls. The calls are words filed in the database; no cut-off is given here.

Assays:
Clostridium botulinum = assay: Bactericidal activity against Clostridium botulinum in anaerobic condition; assay type: functional, organism-based
Candida albicans = assay: Antifungal activity against Candida albicans after 2 to 5 days by two-fold serial dilutions method; assay type: functional
Vibrio diabolicus = assay: Antimicrobial activity against Vibrio diabolicus after 18 to 24 hrs in aerobic condition by two-fold serial dilutions method; assay type: functional
Procedure, shortened: (§1)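 Colonies grown overnight (~16 h) in Mueller-Hinton broth at 37 °C, 200 rpm, diluted 1/100 and grown to log phase (OD600 ~0.6), then diluted to ~10^5 bacteria/mL. Exposed to 0 to 500 µM in 1:2 series (0.2% DMSO final control), aerobic, 37 °C, 18–24 h. OD600 read; MIC = lowest concentration without visible growth; n = 3.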

Arthrobacter gandavensis = assay: Bactericidal activity against Arthrobacter gandavensis in aerobic condition; assay type: functional, organism-based
Procedure, shortened: (§2)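 From the MIC plates, 10 µL from each well without growth was streaked onto agar suited to the organism and incubated under that organism's growth conditions. Colonies were then counted; MBC = lowest concentration allowing ≤1 colony, i.e. killing 99.9% of bacteria.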

Escherichia coli [1] = assay: Bactericidal activity against Escherichia coli in aerobic condition; assay type: functional, organism-based; procedure, shortened: as §2
[2] = Therapeutic index, ratio of IC50 for human IMR90 cells to MIC for Clostridium perfringens; assay type: toxicity; details: read-out: TI
Procedure, shortened: (§3)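 IC50 measured on confluent normal human BEAS-2B or IMR-90 cells (DMEM, 10% FCS) after 48 h exposure with DMSO 0.2% as control. Resazurin read after 4 h (ex 530/em 590 nm), normalised to DMSO-treated cells. Index obtained by comparing this IC50 with the bacterial MIC.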

Aspergillus niger = assay: Fungicidal activity against Aspergillus niger after 48 hrs; assay type: functional, organism-based
Procedure, shortened: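 A. niger in RPMI medium, two-fold serial dilutions 0–500 µM (0.2% DMSO final). Incubation at 35 °C for 48 h; OD600 read, MIC as the lowest concentration with no visible growth. Killing concentration determined by streaking 10 µL from no-growth wells on agar, where ≤1 colony grew. Triplicate.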

[3] = test system: Streptococcus thermophilus; assay: Antimicrobial activity against Streptococcus thermophilus after 18 to 24 hrs in anaerobic condition by two-fold serial dilutions method; assay type: functional
Procedure, shortened: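 Precultures in BHI broth at 37 °C in an anaerobic cabinet, grown to log phase (OD600 ~0.6), then seeded at ~10^5 bacteria/mL. Two-fold dilutions from 0 to 500 µM, 0.2% DMSO final as control. Plates incubated anaerobically at 37 °C for 18–24 h, OD600 read; MIC = lowest concentration giving no visible growth; independent triplicate.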

[4] = test system: Streptococcus thermophilus; assay: Bactericidal activity against Streptococcus thermophilus in anaerobic condition; assay type: functional, organism-based
Procedure, shortened: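 S. thermophilus grown in BHI and brought to log phase (OD600 ~0.6). It is diluted to ~10^5 bacteria/mL and exposed to two-fold serial dilutions (0–500 µM, 0.2% DMSO final) at 37 °C in an anaerobic cabinet for 18–24 h. MIC read by OD600 as the lowest concentration with no visible growth. The MBC is the concentration where ≤1 colony grew after streaking 10 µL of no-growth wells on agar. Triplicate.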

[5] = test system: Mycolicibacterium smegmatis; assay: Bactericidal activity against Mycobacterium smegmatis in anaerobic condition; assay type: functional, organism-based; procedure, shortened: as §2
Citrobacter farmeri = assay: Antimicrobial activity against Citrobacter farmeri after 18 to 24 hrs in aerobic condition by two-fold serial dilutions method; assay type: functional; procedure, shortened: as §1
Enterococcus faecalis = assay: Bactericidal activity against Enterococcus faecalis in anaerobic condition; assay type: functional, organism-based; procedure, shortened: as §2
Aspergillus ochraceus = assay: Antifungal activity against Aspergillus ochraceus after 2 to 5 days by two-fold serial dilutions method; assay type: functional
Procedure, shortened: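 Broth two-fold serial dilution MIC, 0 to 500 µM (1:2 steps), from 200 mM DMSO stocks; 0.2% DMSO final as vehicle control. Inoculum about 10^5 cells/mL. Strains maintained on potato dextrose agar and in RPMI medium. Plates held at room temperature for 2 to 5 days, OD600 read; MIC = lowest concentration preventing visible growth; independent triplicate.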

Clostridium perfringens [6] = assay: Bactericidal activity against Clostridium perfringens in anaerobic condition; assay type: functional, organism-based
Penicillium verrucosum = assay: Fungicidal activity against Penicillium verrucosum; assay type: functional, organism-based
Procedure, shortened: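 Filamentous fungi grown on potato dextrose agar and tested in RPMI medium with two-fold serial dilutions (0–500 µM, 0.2% DMSO final). Plates held at room temperature for 2 to 5 days, then OD600 read; MIC taken as the lowest concentration with no visible growth. The fungicidal endpoint is ≤1 colony after streaking 10 µL of no-growth wells on agar. n = 3.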

Klebsiella pneumoniae = assay: Antimicrobial activity against Klebsiella pneumoniae after 18 to 24 hrs in aerobic condition by two-fold serial dilutions method; assay type: functional; procedure, shortened: as §1
Clostridium perfringens [7] = assay: Antimicrobial activity against Clostridium perfringens after 24 to 72 hrs in anaerobic condition by two-fold serial dilutions method; assay type: functional
Procedure, shortened: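 C. perfringens grown in BHI at 37 °C anaerobically and brought to log phase (OD600 ~0.6). About 10^5 bacteria/mL with two-fold serial dilutions 0–500 µM, DMSO 0.2% final as control. Incubated 24 h at 37 °C in anaerobic cabinet; OD600 read; MIC = lowest concentration with no visible growth. Independent triplicate.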

Escherichia coli [8] = assay: Antimicrobial activity against Escherichia coli MRS after 18 to 24 hrs in aerobic condition by two-fold serial dilutions method; assay type: functional; procedure, shortened: as §1
[9] = test system: Bacteroides thetaiotaomicron; assay: Bactericidal activity against Bacteroides thetaiotaomicron in anaerobic condition; assay type: functional, organism-based; procedure, shortened: as §2
Bacillus subtilis = assay: Bactericidal activity against Bacillus subtilis in aerobic condition; assay type: functional, organism-based; procedure, shortened: as §2
Acinetobacter baumannii = assay: Antimicrobial activity against Acinetobacter baumannii after 18 to 24 hrs in aerobic condition by two-fold serial dilutions method; assay type: functional; procedure, shortened: as §1
BEAS-2B = assay: Cytotoxicity against human BEAS2B cells assessed as reduction in cell viability after 48 hrs by Resazurin dye-based assay; details: for IC50: Homo sapiens, BEAS-2B; for Activity: human, beas-2b
Procedure, shortened: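 Normal human lung epithelial (BEAS-2B) and lung fibroblast (IMR-90) cells were grown in DMEM with 10% FCS. Cells were seeded at ~10^4/well, grown to confluence (48–72 h), then exposed to increasing concentrations for 48 h at 37 °C, 5% CO2, with 0.2% DMSO as control. Resazurin was added for 4 h and fluorescence read at 530/590 nm. Viability was normalized to DMSO wells and IC50 calculated.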

[10] = Therapeutic index, ratio of IC50 for human BEAS2B cells to MIC for methicillin-resistant Staphylococcus aureus; assay type: toxicity; details: read-out: TI; procedure, shortened: as §3

With O=C1/C(=C/c2ccccc2)Oc2cc(O)cc(O)c21 the Activity (Clostridium botulinum) was “Active”, the MIC (Candida albicans) was > 500 µM and the MIC (Vibrio diabolicus) was > 500 µM. The Activity (Arthrobacter gandavensis) was “Active”, the Activity (Escherichia coli [1]) was “Active” and the selectivity ratio [2] was 32. The Activity (Aspergillus niger) was “Active”, the MIC [3] was 31.2 µM (≈ 7.95 µg/mL) and the Activity [4] was “Active”. The Activity [5] was “Active”, the MIC (Citrobacter farmeri) was > 500 µM and the Activity (Enterococcus faecalis) was “Active”. The MIC (Aspergillus ochraceus) was > 500 µM, the Activity (Clostridium perfringens [6]) was “Active” and the Activity (Penicillium verrucosum) was “Active”. For the same molecule, the MIC (Klebsiella pneumoniae) was > 500 µM, the MIC (Clostridium perfringens [7]) was 7.8 µM (≈ 1.98 µg/mL) and the MIC (Escherichia coli [8]) was > 500 µM. The Activity [9] was “Active”, the Activity (Bacillus subtilis) was “Active” and the MIC (Acinetobacter baumannii) was > 500 µM. The IC50 (BEAS-2B) was 280 µM and the Activity (BEAS-2B) was “Dose-dependent effect”.
For COc1cc(/C=C2\Oc3cc(O)cc(O)c3C2=O)ccc1OCc1ccccc1, the Activity (Clostridium botulinum) was “Active”, the MIC (Candida albicans) was 125 µM (≈ 48.8 µg/mL) and the MIC (Vibrio diabolicus) was > 500 µM. For the same molecule, the Activity (Arthrobacter gandavensis) was “Active”, the Activity (Escherichia coli [1]) was “Active” and the Activity (Aspergillus niger) was “Active”. The MIC [3] was 125 µM (≈ 48.8 µg/mL), the Activity [4] was “Active” and the Activity [5] was “Active”. For the same molecule, the MIC (Citrobacter farmeri) was > 500 µM, the Activity (Enterococcus faecalis) was “Active” and the MIC (Aspergillus ochraceus) was > 500 µM. For the same molecule, the Activity (Clostridium perfringens [6]) was “Active”, the Activity (Penicillium verrucosum) was “Active” and the MIC (Klebsiella pneumoniae) was > 500 µM. The MIC (Clostridium perfringens [7]) was 31.2 to 62.5 µM (≈ 12.2 to 24.4 µg/mL), the MIC (Escherichia coli [8]) was > 500 µM and the Activity [9] was “Active”. For the same molecule, the Activity (Bacillus subtilis) was “Active”, the MIC (Acinetobacter baumannii) was > 500 µM and the IC50 (BEAS-2B) was 190 µM. For the same molecule, the Activity (BEAS-2B) was “Dose-dependent effect”.
For O=C1/C(=C/c2ccc(F)cc2)Oc2cc(O)cc(O)c21, the Activity (Clostridium botulinum) was “Active”, the MIC (Candida albicans) was > 500 µM and the MIC (Vibrio diabolicus) was > 500 µM. The Activity (Arthrobacter gandavensis) was “Active”, the Activity (Escherichia coli [1]) was “Active” and the Activity (Aspergillus niger) was “Active”. The selectivity ratio [10] was 76, the MIC [3] was 31.2 µM (≈ 8.51 µg/mL) and the Activity [4] was “Active”. The Activity [5] was “Active”, the MIC (Citrobacter farmeri) was > 500 µM and the Activity (Enterococcus faecalis) was “Active”. For the same molecule, the MIC (Aspergillus ochraceus) was > 500 µM, the Activity (Clostridium perfringens [6]) was “Active” and the Activity (Penicillium verrucosum) was “Active”. For the same molecule, the MIC (Klebsiella pneumoniae) was > 500 µM, the MIC (Clostridium perfringens [7]) was 31.2 to 62.5 µM (≈ 8.51 to 17 µg/mL) and the MIC (Escherichia coli [8]) was > 500 µM. For the same molecule, the Activity [9] was “Active”, the Activity (Bacillus subtilis) was “Active” and the MIC (Acinetobacter baumannii) was > 500 µM. For the same molecule, the IC50 (BEAS-2B) was 590 µM and the Activity (BEAS-2B) was “Dose-dependent effect”.
